Columns and labels:
[1] = system: murine BMSMCs; assay: Pit assay on osteo-assay surface plates, murine BMSMC-derived osteoclasts; format: cell-based, mouse; conditions: ELP-004 100 nM
Summary of the method: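 Murine BMSMC osteoclasts were grown on synthetic bone-mimetic surface plates with ±test compound (100 nM), fed every 3–5 days, and assayed on days 7, 14 and 21. Cells were removed with 10% bleach (5 min). Matrix was stained with 1% silver nitrate under UV for 20–45 min, treated with 2.5% sodium thiosulphate and dehydrated in ethanol. Average size of 10–30 pits was measured.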

[2] = preclinical testing in mice; cited from earlier work
[3] = target: T1, TRPC4 (Mus musculus, UniProt Q9QUQ5); assay: Carbachol-induced Sr2+ entry in TRPC4-overexpressing HEK293 cells; format: cell-based; conditions: read-out: IC50 of Cch-induced Sr2+ entry; Cch 100 nM, Sr2+ 3 mM
T1 sequence (Q9QUQ5 1-890 isoform Q9QUQ5-2): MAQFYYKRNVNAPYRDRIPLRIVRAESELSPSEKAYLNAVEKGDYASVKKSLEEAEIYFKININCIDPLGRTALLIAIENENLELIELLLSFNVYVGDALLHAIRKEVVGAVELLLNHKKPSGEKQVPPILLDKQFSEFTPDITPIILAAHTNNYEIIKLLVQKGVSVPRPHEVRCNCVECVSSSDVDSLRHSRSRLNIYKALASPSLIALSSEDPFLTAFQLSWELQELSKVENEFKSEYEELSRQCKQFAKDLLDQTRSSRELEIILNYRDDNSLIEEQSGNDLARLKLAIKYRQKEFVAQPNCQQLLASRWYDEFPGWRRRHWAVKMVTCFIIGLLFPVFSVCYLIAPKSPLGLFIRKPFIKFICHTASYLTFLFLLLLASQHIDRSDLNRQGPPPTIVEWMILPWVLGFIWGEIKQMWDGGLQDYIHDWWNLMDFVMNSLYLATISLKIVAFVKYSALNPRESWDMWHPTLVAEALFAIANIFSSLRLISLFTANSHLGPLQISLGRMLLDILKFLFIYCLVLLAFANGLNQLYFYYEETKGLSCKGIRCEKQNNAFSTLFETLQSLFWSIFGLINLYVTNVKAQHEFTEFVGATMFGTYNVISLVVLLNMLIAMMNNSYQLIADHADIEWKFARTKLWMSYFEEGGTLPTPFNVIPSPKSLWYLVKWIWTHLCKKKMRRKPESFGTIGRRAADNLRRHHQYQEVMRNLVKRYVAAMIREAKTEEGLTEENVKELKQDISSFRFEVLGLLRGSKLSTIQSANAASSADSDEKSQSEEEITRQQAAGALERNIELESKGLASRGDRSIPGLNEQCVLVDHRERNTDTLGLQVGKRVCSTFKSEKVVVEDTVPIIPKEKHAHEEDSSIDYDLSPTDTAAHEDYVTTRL
Summary of the method: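 HEK293 cells were electroporated with GFP-tagged TRPC4, TRPC5 or TRPC7, plated after 24 h and cultured 48 h under selection; only high-GFP cells were analysed. Coverslip cells were loaded with Fura2 (2 µM) and treated with carbachol (100 nM) plus test compound (0 to 100 µM). Entry was measured after adding Sr²⁺ (3 mM), read as the 340/380 ratio; n = 3 to 5.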

[4] = system: endogenous SOCE; assay: Endogenous SOCE; format: cell-based; conditions: read-out: IC50 of endogenous SOCE
Summary of the method: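 Store-operated entry by Fura2 imaging. Cells were loaded with Fura2-AM (2 µM, 30 min, RT) and de-esterified 30 min. They were then exposed 10 min to thapsigargin (2 µM) plus varying test compound concentrations in nominally Ca²⁺-free Hepes buffer (pH 7.2). After a stable baseline, 1 mM Ca²⁺ was added and entry was followed as the 340/380 nm ratio.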

[5] = system: TRPC4^−/− and TRPC(1–7)^−/− BMSMCs; assay: Osteoclastogenesis from TRPC4−/− and TRPC; format: cell-based, mouse
Summary of the method: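 Myeloid cells from bone marrow and spleen of TRPC4−/− and TRPC(1–7)−/− mice were cultured in αMEM, 10% FBS and mCSF (50 ng/ml). RANKL (1 or 100 ng/ml) was added at 24 h, and TNFα (2 ng/ml) and test compound (100 nM) 2–3 days later as indicated. Cultures ran 14–21 days with feeding every 3–5 days before TRAP, Ca²⁺ and pit read-outs.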

[6] = system: murine BMSMCs; assay: qPCR of osteoclast markers in murine BMSMC-derived osteoclasts; format: cell-based, mouse
Summary of the method: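 Murine osteoclasts were cultured in mCSF (50 ng/ml) with RANKL (1 or 100 ng/ml) and, where indicated, LTB4 (50 nM) or TNFα (2 ng/ml) and test compound (100 nM), for up to 14 days. Cells were pelleted and RNA was extracted. Then 250 ng RNA was DNase-treated (ezDNase) and reverse-transcribed with Superscript IV for qPCR.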

[7] = system: SKG mice; assay: SKG mouse model of RA; format: in vivo; conditions: for bone surface density (BS/TV): femur trabecular bone
Summary of the method: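 Male and female SKG mice received zymosan A (2 mg, single i.p., saline) at 8 weeks of age. From day 3, they were gavaged daily for 8 weeks with test compound in a PLGA lipid nanoemulsion (180 mg/kg) or vehicle. Paws were scored blind weekly to day 56. Micro-CT covered calcaneal pore volume and connectivity density, femoral trabecular bone (1.75 mm) and L5 (2.15 mm), with BMD calibrated against hydroxyapatite phantoms. Analysis used one-tailed unpaired t or Mann-Whitney tests.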

## CCC(=O)N(C)c1ccc(Cl)c(Cl)c1 [ELP-004]
[1]; LTB4/RANKL
  effect on matrix degradation: potent inhibition
[1]; RANKL (100 ng/ml)
  effect on pit formation (matrix degradation): significant ELP-004–induced inhibition observed on day 21
[1]; TNFα/RANKL
  effect on matrix degradation: completely abolished
[2]
  genotoxic or off-target toxicities: without inducing genotoxic or extensive off-target toxicities
[3]
  IC50: 0.172 µM
[4]
  IC50: 100 µM
[5]; RANKL or RANKL/TNFα osteoclasts from knockout BMSMCs
  effect on intracellular Ca2+: no effect
[5]; knockout BMSMCs
  effect on TRAP expression: no effect
  effect on cell size: no effect
  effect on multinucleation: no effect
  effect on pit formation: no effect
[6]; LTB4/RANKL, ELP-004 100 nM
  changes in LTB4-induced expression of other osteoclast markers: no significant changes
  effect on LTB4-induced increase in DC-STAMP expression: no effect
  effect on LTB4-induced increase in OC-STAMP expression: no effect
[6]; RANKL (100 ng/ml), ELP-004 100 nM
  changes in OC-STAMP mRNA expression: no significant changes
[6]; RANKL (100 ng/ml), day 14, ELP-004 100 nM
  effect on DC-STAMP mRNA expression: Significant inhibition
[6]; RANKL, day 14, ELP-004 100 nM
  effect on MMP9 expression: inhibited
[6]; TNFα/RANKL, ELP-004 100 nM
  effect on DC-STAMP expression: abrogated
  effect on MMP9 expression: suppressed
  effect on OC-STAMP expression: abrogated
  effect on other osteoclast markers: no other osteoclast markers
[7]; both male and female, ELP-004–LNE 180 mg/kg daily oral
  arthritic indices versus vehicle controls: reduced arthritic indices beginning at week 5
[7]; both sexes
  bone surface density in the L5 vertebrae versus vehicle: increased
  trabecular number in the L5 vertebrae versus vehicle: increased
[7]; either sex, ELP-004–LNE 180 mg/kg daily oral 8 weeks
  porosity in the tarsus or calcaneus (μCT): did not significantly change
[7]; either sex, ELP-004–LNE 180 mg/kg daily oral, without statistical significance
  joint inflammation in paws (histology): only showed a trend
[7]; female mice
  BMD in the femurs versus vehicle: increased
  bone volume/tissue volume (BV/TV) in the femurs versus vehicle: increased
  trabecular number in the femurs versus vehicle: increased
[7]; female mice, ELP-004-treated
  mean BMD of femurs: 0.1436 g/mL
[7]; females, P < 0.05
  connectivity density of pores in the calcaneus: attenuated the increase
  bone surface density (BS/TV): 6.78 ± 2.20 mm^−1
[7]; females, P = 0.056
  rescue of connectivity density of pores in the tarsus: strong tendency
[7]; males, P < 0.05
  connectivity density of pores in the tarsus: attenuated the increase
[7]; males, ELP-004–LNE 180 mg/kg daily oral 8 weeks
  bone surface density (BS/TV): 9.60 ± 2.16 mm^−1
[7]; maximum score 12
  cumulative erosion scores for metatarsals 2, 3, 4 and 5: reduced erosions in female (P < 0.05), but not male

Reference: publication PMC11734723 (Science Advances, 2025)
